Measured values from ChEMBL document CHEMBL5321203, “8-Amide and 8-carbamate substitution patterns as modulators of 7-hydroxy-4-methylcoumarin's antidepressant profile: Synthesis, biological evaluation and docking studies” (Eur J Med Chem, 2023).
Values belong to the molecule of their own block, whether it stands above or below them. The source made the active and inactive calls. No cut-off for these calls is given here.

Legend:
[1] = molecular target: T1, Amine oxidase [flavin-containing] B (Homo sapiens, UniProt P27338); experiment: Inhibition of recombinant human MAO-B expressed in baculovirus infected BTITN-5B1-4 insect cells using p-tyramine as substrate at 100 uM incubated for 10 mins followed by substrate addition measured after 15 mins by Amplex Red assay relative to control; conditions: BTI-TN-5B1-4, human, 25 min
T1 sequence (P27338 whole entry): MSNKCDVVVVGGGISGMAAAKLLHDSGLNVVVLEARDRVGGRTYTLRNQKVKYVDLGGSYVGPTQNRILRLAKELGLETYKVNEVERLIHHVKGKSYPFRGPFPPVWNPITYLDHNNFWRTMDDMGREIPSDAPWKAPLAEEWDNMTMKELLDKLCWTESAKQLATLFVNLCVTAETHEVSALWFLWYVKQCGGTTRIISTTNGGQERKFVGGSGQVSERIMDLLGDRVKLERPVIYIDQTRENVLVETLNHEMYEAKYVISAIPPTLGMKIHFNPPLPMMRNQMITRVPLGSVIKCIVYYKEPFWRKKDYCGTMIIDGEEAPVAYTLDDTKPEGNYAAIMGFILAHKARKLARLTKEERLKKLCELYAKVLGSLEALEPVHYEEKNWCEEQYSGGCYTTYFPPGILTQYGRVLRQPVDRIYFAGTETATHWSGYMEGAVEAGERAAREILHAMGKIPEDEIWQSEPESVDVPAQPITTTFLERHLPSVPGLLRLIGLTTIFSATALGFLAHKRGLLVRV

[2] = molecular target: T2, Amine oxidase [flavin-containing] A (Homo sapiens, UniProt P21397); experiment: Inhibition of recombinant human MAO-A expressed in baculovirus infected BTITN-5B1-4 insect cells using p-tyramine as substrate incubated for 10 mins followed by substrate addition measured after 15 mins by Amplex Red assay; parameters: species or system BTI-TN-5B1-4
T2 sequence (P21397 whole entry): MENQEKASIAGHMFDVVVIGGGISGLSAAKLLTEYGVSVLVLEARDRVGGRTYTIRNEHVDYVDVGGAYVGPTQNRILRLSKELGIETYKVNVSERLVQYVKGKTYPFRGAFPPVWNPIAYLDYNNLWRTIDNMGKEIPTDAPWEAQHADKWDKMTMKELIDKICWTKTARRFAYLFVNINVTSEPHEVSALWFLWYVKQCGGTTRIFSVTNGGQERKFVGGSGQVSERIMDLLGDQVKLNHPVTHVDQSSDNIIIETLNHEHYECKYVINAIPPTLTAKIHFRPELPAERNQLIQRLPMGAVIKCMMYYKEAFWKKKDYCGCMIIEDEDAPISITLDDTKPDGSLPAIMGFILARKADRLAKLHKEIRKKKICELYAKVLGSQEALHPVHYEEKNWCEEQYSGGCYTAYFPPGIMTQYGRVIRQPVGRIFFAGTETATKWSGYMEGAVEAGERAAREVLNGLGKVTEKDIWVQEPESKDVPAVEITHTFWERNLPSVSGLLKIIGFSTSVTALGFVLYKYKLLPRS

[3] = molecular target: T1, Amine oxidase [flavin-containing] B; experiment: Inhibition of recombinant human MAO-B expressed in baculovirus infected BTITN-5B1-4 insect cells using p-tyramine as substrate at 100 uM incubated for 10 mins followed by substrate addition measured after 15 mins by Amplex Red assay; conditions: bti-tn-5b1-4, 25 min
[4] = Permeability coefficient of compound incubated for 120 mins by UV-Vis spectroscopy based PAMPA-BBB assay
[5] = molecular target: T2, Amine oxidase [flavin-containing] A; experiment: Inhibition of recombinant human MAO-A expressed in baculovirus infected BTITN-5B1-4 insect cells using p-tyramine as substrate at 100 uM incubated for 10 mins followed by substrate addition measured after 15 mins by Amplex Red assay; conditions: bti-tn-5b1-4, 25 min
In short: (§1)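 Microsomal hMAO-A from baculovirus-infected BTI-TN 5B1-4 cells, 1.1 μg protein, in 0.05 M sodium phosphate pH 7.4, preincubated with compound 10 min at 37 °C. Started with 200 μM Amplex Red, 1 U/mL HRP and 1 mM p-tyramine (final). Resorufin fluorescence (ex 545/em 590 nm) read over 15 min at 37 °C; background without enzyme subtracted; vehicle controls run.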

[6] = molecular target: T1, Amine oxidase [flavin-containing] B; experiment: Inhibition of recombinant human MAO-B expressed in baculovirus infected BTITN-5B1-4 insect cells using p-tyramine as substrate incubated for 10 mins followed by substrate addition measured after 15 mins by Amplex Red assay; parameters: species or system BTI-TN-5B1-4
[7] = Metabolic stability in human liver microsomes assessed as half life at 1 uM measured upto 60 mins by UPLC-MS/MS analysis; type: ADME, Microsome
[8] = Metabolic stability in mouse liver microsomes assessed as intrinsic clearance at 1 uM measured upto 60 mins by UPLC-MS/MS analysis; type: ADME, Microsome; conditions: read-out: CLH
[9] = Metabolic stability in human liver microsomes assessed as compound remaining at 1 uM measured upto 60 mins by UPLC-MS/MS analysis; type: ADME, Microsome; conditions: read-out: Stability
[10] = Chemical stability of compound in NaH2PO4/NaHPO4 at pH 7.4 assessed as compound remaining at 10 uM incubated overnight by UPLC-MS/MS analysis; type: physicochemical; conditions: NaH2PO4/NaHPO4 buffer, read-out: Stability
In short: (§2)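 Overnight incubation at room temperature, 10 μM final. Buffers: pH 3.5 CH₃COONa/CH₃COOH 0.1 M; pH 7.4 NaH₂PO₄/NaHPO₄ 10 mM; pH 10.4 NaHCO₃/Na₂CO₃ 0.5 M. Aliquots taken at t = 0 and after incubation, analysed by UPLC-MS/MS; expressed as % remaining.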

[11] = Metabolic stability in mouse liver microsomes assessed as half life at 1 uM measured upto 60 mins by UPLC-MS/MS analysis; type: ADME, Microsome
[12] = Chemical stability of compound in NaHCO3/Na2CO3 at pH 10.4 assessed as compound remaining at 10 uM incubated overnight by UPLC-MS/MS analysis; type: physicochemical; conditions: NaHCO3/Na2CO3 buffer, read-out: Stability; in short: as §2
[13] = Chemical stability of compound in CH3COONa/CH3COOH at pH 3.5 assessed as compound remaining at 10 uM incubated overnight by UPLC-MS/MS analysis; type: physicochemical; conditions: CH3COONa/CH3COOH buffer, read-out: Stability; in short: as §2
[14] = Metabolic stability in human liver microsomes assessed as intrinsic clearance at 1 uM measured upto 60 mins by UPLC-MS/MS analysis; type: ADME, Microsome; conditions: read-out: CLH
[15] = Metabolic stability in mouse liver microsomes assessed as compound remaining at 1 uM measured upto 60 mins by UPLC-MS/MS analysis; type: ADME, Microsome; conditions: read-out: Stability
[16] = molecular target: T2, Amine oxidase [flavin-containing] A; experiment: Inhibition of recombinant human MAO-A expressed in baculovirus infected BTITN-5B1-4 insect cells using p-tyramine as substrate at 100 uM incubated for 10 mins followed by substrate addition measured after 15 mins by Amplex Red assay relative to control; conditions: BTI-TN-5B1-4, human, 25 min; in short: as §1
SH-SY5Y = experiment: Neurotoxicity against human SH-SY5Y cells assessed as reduction in cell viability at 100 uM incubated for 24 hrs by MTT assay; type: functional, cell-based
In short: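 SH-SY5Y cells in Ham's F12/EMEM 1:1 with 15% FBS, seeded at 2×10^5 cells/mL and grown 24 h. Treated with 100 μM compound (1% DMSO) for 24 h, then MTT for 2 h; formazan dissolved in DMSO and absorbance read at 540 nm. Viability as % of vehicle control; at least 3 experiments, ANOVA with Bonferroni test.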

Compound: O=C(NCCN1CCOCC1)c1ccc(Cl)cc1 [MOCLOBEMIDE]
inhibition at 100 µM [1]: 50%

Compound: Cc1cc(=O)oc2c(NC(=O)OC(C)C)c(O)ccc12
IC50 [2]: 1.88 µM

Compound: CCC(=O)Nc1c(O)ccc2c(C)cc(=O)oc12
inhibition (INH) [5]: Not Active | inhibition (INH) [3]: Not Active | IC50 [6]: 52.7 µM

Compound: Cc1ccc(C(=O)Nc2c(O)ccc3c(C)cc(=O)oc23)cc1
half-life at 1 µM [7]: 6.84 min | microsomal CLint at 1 µM [8]: 131 µL/min/mg | remaining at 1 h, 1 µM [9]: 0.5% | remaining at 10 µM [10]: 113% | half-life at 1 µM [11]: 17.1 min | remaining at 10 µM [12]: 118% | remaining at 10 µM [13]: 98% | Papp at 2 h [4]: 8.6 ×10⁻⁶ cm/s | microsomal CLint at 1 µM [14]: 196 µL/min/mg | remaining at 1 h, 1 µM [15]: 8.3%

Compound: Cc1cc(=O)oc2c(NC(=O)CC(C)(C)C)c(O)ccc12
inhibition (INH) [5]: Not Active | IC50 [6]: 7.35 µM

Compound: Cc1cc(=O)oc2c(NC(=O)CCl)c(O)ccc12
inhibition (INH) [5]: Not Active | IC50 [6]: 85.9 µM

Compound: Cc1cc(=O)oc2c(NC(=O)C(C)C)c(O)ccc12
inhibition (INH) [5]: Not Active | inhibition (INH) [3]: Not Active | IC50 [6]: 31 µM

Compound: COc1cc(C(=O)Nc2c(O)ccc3c(C)cc(=O)oc23)cc(OC)c1OC
inhibition at 100 µM [1]: 50% | inhibition (INH) [5]: Not Active | IC50 [6]: 68.3 µM

Compound: COC(=O)Nc1c(O)ccc2c(C)cc(=O)oc12
inhibition at 100 µM [1]: 50% | inhibition (INH) [5]: Not Active

Compound: C=CC(=O)Nc1c(O)ccc2c(C)cc(=O)oc12
IC50 [2]: 38.1 µM | IC50 [6]: 16.3 µM

Compound: Cc1cc(=O)oc2c(NC(=O)OCC(C)C)c(O)ccc12
inhibition (INH) [5]: Not Active | inhibition (INH) [3]: Not Active

Continued, in another order:

IC50 [2]: 17.2 µM
Compound: Cc1cc(=O)oc2c(NC(=O)OCc3ccccc3)c(O)ccc12

inhibition (INH) [3]: Not Active | Papp at 2 h [4]: 4.9 ×10⁻⁶ cm/s
Compound: CCOC(=O)Nc1c(O)ccc2c(C)cc(=O)oc12

IC50 [2]: 9.19 µM
Compound: Cc1cc(=O)oc2c(NC(=O)OCCl)c(O)ccc12

IC50 [6]: 17.3 µM | inhibition at 100 µM [16]: 50%
Compound: Cc1cc(=O)oc2c(NC(=O)c3ccco3)c(O)ccc12

IC50 [2]: 0.022 µM
Compound: Cc1cc(=O)oc2c(NC(=O)/C=C/c3ccccc3)c(O)ccc12

inhibition (INH) [5]: Not Active
Compound: Cc1cc(=O)oc2c(NC(=O)Oc3ccccc3)c(O)ccc12
Activity (SH-SY5Y): Active
